The source of these data is ChEMBL document CHEMBL4342521 (J Med Chem, 2020).

One data set relates to SF-295. The experiment in a line: Antiproliferative activity against human SF295 cells assessed as reduction in cell viability after 48 hrs by CellTiter-Blue assay. The class given is functional. The following applies: SF-295, 48 h, read-out: LC50 (the source's name). The method, boiled down: (§1)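 Cells grown in RPMI1640 with 10% FBS at 37 °C, 5% CO₂. 5,000–10,000 cells/well were pre-incubated overnight, and a time-zero CellTiter-Blue read was taken. Six 10-fold dilutions (top final 10 μM) were applied for 48 h, followed by 0.125 mg/mL CellTiter-Blue for 2–4 h. Resorufin fluorescence was read at ex 560/em 590 nm. […] Triplicates.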

The next data set deals with SNB-75. The experiment in a line: Antiproliferative activity against human SNB75 cells assessed as reduction in cell viability after 48 hrs by CellTiter-Blue assay. The class given is functional. The following applies: SNB-75, 48 h, read-out: LC50 (the source's name). The method, boiled down: (§2)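 NCI-60 panel lines grown in RPMI1640 with 10% FBS at 37 °C, 5% CO₂. Seeded at 5,000–10,000 cells/well and pre-incubated overnight. Exposed for 48 h to six 10-fold dilutions (top final 10 μM), with a time-zero plate read at dosing. CellTiter-Blue (0.125 mg/mL) for 2–4 h, fluorescence 560/590 nm, triplicate curves.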

Data set [1] has as its system MV4-11. The data set can be described thus: Inhibition of p53 degradation in human MV4-11 cells harboring wild type p53/FLT3-ITD mutant at 100 nM after 12 hrs in presence of MDM2 inhibitor RG7388 by Western blot analysis relative to control. The class given is functional. As to conditions: MV4-11, 12 h. The procedure, abridged: (§3)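 Cells (1,500,000 per well) grown 12 h, then drug-treated as specified. Lysed in RIPA buffer, sonicated, centrifuged, protein normalized by BCA. Run on 4–12% Bis-Tris gels in MES, transferred, probed overnight at 4 °C with primary antibodies at 1/1000. Actin served as reference for LC3-II quantitation.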

A further data set relates to HL-60. The data set can be described thus: Antiproliferative activity agaisnt p53 null human HL60 cells at 10 uM after 48 hrs by CellTiter-blue assay. In kind it is functional, cell-based.
In data set [2] the test system is MV4-11. The experiment in a line: Induction of apoptosis in human MV4-11 cells harboring wild type p53/FLT3-ITD mutant assessed as cleavage of pro-caspase 3 at 50 to 200 nM after 24 hrs by Western blot analysis. In kind it is functional, cell-based. The procedure, abridged:
as §3

In the next data set the test system is HCT-15. The data set can be described thus: Antiproliferative activity against human HCT15 cells assessed as reduction in cell viability after 48 hrs by CellTiter-Blue assay. In kind it is functional. The following applies: HCT-15, 48 h, read-out: LC50 (the source's name). The method, boiled down:
as §1

The next data set concerns RPMI-8226. The experiment in a line: Antiproliferative activity against human RPMI8226 cells assessed as reduction in cell viability after 48 hrs by CellTiter-Blue assay. The class given is functional. The following applies: RPMI-8226, 48 h, read-out: LC50 (the source's name). The method, boiled down:
as §1

A further data set concerns MDA-MB-435. The experiment in a line: Antiproliferative activity against human MDA-MB-435 cells assessed as reduction in cell viability after 48 hrs by CellTiter-Blue assay. In kind it is functional. As to conditions: MDA-MB-435, 48 h, read-out: LC50 (the source's name). The method, boiled down:
as §1

The subject of the next data set is HL-60(TB). The data set can be described thus: Antiproliferative activity against human HL-60(TB) cells assessed as reduction in cell viability after 48 hrs by CellTiter-Blue assay. In kind it is functional. The following applies: HL-60, 48 h, read-out: LC50 (the source's name). The method, boiled down: as §1
A further data set concerns the target Histone deacetylase 7 (Homo sapiens, UniProt Q8WUI4). The experiment in a line: Inhibition of recombinant human N-terminal GST-tagged HDAC7 (518 to end residues) expressed in baculovirus infected Sf9 cells using Boc-Lys (trifluoroacetyl)-AMC as substrate preincubated for 1 hr followed by substrate addition and measured after 2 hrs by fluorescence based micro plate reader analysis.

Data set [3] in a line: Mutagenecity in Salmonella typhimurium TA100 at 10 uM in presence of S9 liver homogenate after 2 to 3 days by mini-Ames test. In kind it is toxicity. The following applies: salmonella enterica subsp. enterica serovar typhimurium, s9, 10 µM. The method, boiled down: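 Compound was tested at a final 10 μM undiluted plus four serial dilutions, with S9 mix and glucose/biotin/trace-histidine exposure solution, for 100 min at 37 °C. Reversion medium was added and cultures dispensed to 96 wells for 2–3 days at 37 °C. Yellow or partial-yellow wells were scored positive; 2-aminoanthracene was the positive control.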

The test system of data set [4] is MV4-11. The data set can be described thus: Induction of apoptosis in human MV4-11 cells assessed as cleavage of pro caspase 3 at 200 nM after 24 hrs in presence of 50 uM z-VAD by Western blot analysis. The class given is functional, cell-based. The procedure, abridged:
as §3

The subject of data set [5] is RS4-11. The data set can be described thus: Antiproliferative activity agaisnt human RS4:11 cells expressing wild type p53/FLT3 assessed as cell death at 10 uM after 48 hrs by CellTiter-blue assay. In kind it is functional, cell-based.
The next data set deals with SR. The experiment in a line: […] in human SR cells harboring wild type p53 assessed as pro-caspase 3 cleavage at 50 to 200 nM after 24 hrs by Western blot analysis. The class given is cell-based.
The subject of data set [6] is RS4-11. The experiment in a line: Upregulation of P21WAF1/Cip1 protein expression in human RS4:11 cells harboring wild type p53/FLT3 at 50 to 200 nM after 24 hrs by Western blot analysis. In kind it is functional, cell-based. The method, boiled down:
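RS4;11 cells were cultured in RPMI-1640 with 10% FBS and HL-60 cells in IMDM with 20% FBS. Cells were plated at 1,500,000 per well, grown 12 h, then drug-treated. Lysis was in RIPA buffer with sonication and centrifugation, and loading was normalized by BCA. Lysates were run on 4–12% Bis-Tris gels in MES buffer and transferred, and membranes were probed overnight at 4 °C with 1/1000 primary antibodies.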

The test system of another data set is UACC-257. The experiment in a line: Antiproliferative activity against human UACC257 cells assessed as reduction in cell viability after 48 hrs by CellTiter-Blue assay. In kind it is functional. The following applies: UACC-257, 48 h, read-out: LC50 (the source's name). The procedure, abridged:
as §2

Data set [7] concerns MV4-11. The experiment in a line: Inhibition of ERK phosphorylation in human MV4-11 cells harboring wild type p53/FLT3-ITD mutant at 50 to 200 nM after 24 hrs by Western blot analysis. The class given is cell-based. The method, boiled down:
as §3

In the next data set the test system is OVCAR-3. The experiment in a line: Antiproliferative activity against human OVCAR3 cells assessed as reduction in cell viability after 48 hrs by CellTiter-Blue assay. In kind it is functional. The following applies: OVCAR-3, 48 h, read-out: LC50 (the source's name). The method, boiled down:
as §1

Data set [8] deals with MV4-11. The experiment in a line: Inhibition of p53 degradation in human MV4-11 cells harboring wild type p53/FLT3-ITD mutant assessed as cleavage of pro caspase-3 at 100 nM after 24 hrs in presence of MDM2 inhibitor RG7388 by Western blot analysis. The class given is functional, cell-based. The procedure, abridged:
as §3

The structures appear in SMILES notation. Active and inactive are the calls of the source. The calls are words filed in the database; no cut-off is given here.

Sequence of Histone deacetylase 7 (Q8WUI4 whole entry): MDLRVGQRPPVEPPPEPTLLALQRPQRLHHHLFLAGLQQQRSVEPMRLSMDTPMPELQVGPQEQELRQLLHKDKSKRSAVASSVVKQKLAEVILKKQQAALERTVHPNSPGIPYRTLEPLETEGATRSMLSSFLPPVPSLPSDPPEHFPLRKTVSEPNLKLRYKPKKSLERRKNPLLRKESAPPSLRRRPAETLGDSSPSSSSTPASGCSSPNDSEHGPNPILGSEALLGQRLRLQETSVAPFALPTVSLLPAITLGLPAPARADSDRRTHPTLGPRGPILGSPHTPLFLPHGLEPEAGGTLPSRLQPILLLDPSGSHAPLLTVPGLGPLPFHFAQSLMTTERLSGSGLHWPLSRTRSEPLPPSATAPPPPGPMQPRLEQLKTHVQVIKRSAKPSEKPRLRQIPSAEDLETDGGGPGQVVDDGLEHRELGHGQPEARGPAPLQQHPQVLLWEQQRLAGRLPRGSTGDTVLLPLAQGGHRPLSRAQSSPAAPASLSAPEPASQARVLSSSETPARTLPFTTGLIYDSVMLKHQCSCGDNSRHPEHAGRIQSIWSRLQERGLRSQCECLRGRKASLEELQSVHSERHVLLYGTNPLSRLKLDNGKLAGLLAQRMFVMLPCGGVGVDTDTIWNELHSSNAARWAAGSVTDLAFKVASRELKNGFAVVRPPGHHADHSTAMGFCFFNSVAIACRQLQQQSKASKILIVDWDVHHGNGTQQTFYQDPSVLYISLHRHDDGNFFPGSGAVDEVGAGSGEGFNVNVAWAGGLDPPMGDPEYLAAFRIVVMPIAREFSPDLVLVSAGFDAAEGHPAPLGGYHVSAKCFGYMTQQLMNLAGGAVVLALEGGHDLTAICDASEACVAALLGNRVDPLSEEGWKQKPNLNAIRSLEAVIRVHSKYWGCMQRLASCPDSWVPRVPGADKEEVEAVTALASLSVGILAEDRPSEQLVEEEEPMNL

Consider `CCCNNC(=O)/C=C/c1ccc(CNCCc2c(C)[nH]c3ccccc23)cc1.O=C(O)C(F)(F)F`, for which the CC50 with SF-295, in the data set with SNB-75, in the data set with HCT-15, in the data set with RPMI-8226, in the data set on MDA-MB-435 and in the data set with HL-60(TB) was more than 10 µM each time. Besides, the CC50 in the data set on UACC-257 and in the data set on OVCAR-3 was more than 10 µM throughout. The inhibition at 0.1 µM with MV4-11 [1] came out at 100%. The result with HL-60, in the data set on MV4-11 [2], in the data set on RS4-11 [5], with SR and in the data set on RS4-11 [6] was Active. In addition, on Histone deacetylase 7, the half-maximal inhibitory concentration (IC50) was more than 10 µM. Moreover, in [3], the Activity result is recorded as “Non-Toxic”. Moreover, in the data set on MV4-11 [4], the outcome was inactive. In addition, the inhibition entry in the data set on MV4-11 [7] and in the data set with MV4-11 [8] was “Active” each time.
